Experimental data collected from several papers.
Compare with care: the assays were run in different laboratories.
CDK2 with cyclin E1: Cyclin-dependent kinase 2, with cyclin E1 (CDK2, Homo sapiens, UniProt P24941)
CDK2 with cyclin E: Cyclin-dependent kinase 2, with cyclin E (CDK2, Homo sapiens, UniProt P24941)
CDK2: Cyclin-dependent kinase 2 (CDK2, Homo sapiens, UniProt P24941)
CDK2 with cyclin A: Cyclin-dependent kinase 2, with cyclin A (CDK2, Homo sapiens, UniProt P24941)

O=c1cc(-c2ccccc2)oc2ccc3ccccc3c12  IC50 (CDK2 with cyclin E1; enzyme activity; inhibitor; ADP detection): > 10 µM
CN(C)CCNC1=Nc2ccccc2-c2[nH]c3ccccc3c2C1  IC50 (CDK2 with cyclin E; enzyme activity; inhibitor; radiometric): 73 µM
OCc1c(-c2ccc(F)cc2)nc2sc3c(n12)CCCC3  IC50 (CDK2; enzyme activity; inhibitor; mobility shift): 19 µM
CN(C)CCNc1nc2ccccc2c2[nH]c3ccccc3c12  IC50 (CDK2 with cyclin E; enzyme activity; inhibitor; radiometric): 70 µM
Cc1cc(Nc2cc3ncccc3c(N[C@@H]3C[C@H]4CC[C@@H](C3)N4CCC#N)n2)n[nH]1  Kd (CDK2; binding; competition with immobilised ligand): 0.75 µM
O=C(Nc1cc(C2CCCCC2)[nH]n1)c1ccc(Br)cc1  Kd (CDK2; thermal stability; DSF): > 100 µM
C=CC(=O)Nc1ccc(N2CCC[C@@H](Nc3ncc(Cl)c(-c4c[nH]c5ccccc45)n3)C2)c(F)c1  IC50 (CDK2 with cyclin A; enzyme activity; inhibitor; FRET): 4.02 µM
CN1CCC(c2c(O)cc(O)c3c(=O)cc(-c4ccccc4)oc23)C(O)C1 (centres unmarked)  IC50 (CDK2 with cyclin A; enzyme activity; inhibitor): 0.196 µM
c1ccc(CNc2ncnc3nc[nH]c23)cc1  IC50 (Cyclin-dependent kinase 2, with cyclin A (CDK2, Homo sapiens, UniProt P24941, F80G); enzyme activity; inhibitor; radiometric): ~1 µM
CN(C)CCNS(=O)(=O)c1ccc(N/C=C2\C(=O)Nc3ccccc32)cc1  Kd (CDK2; binding): 1.06 µM
O=S(=O)(/C=C/c1ccc(C(F)(F)F)cc1)c1ccc(-c2csc(-c3ccccc3)n2)cc1  IC50 (CDK2; enzyme activity; inhibitor; mobility shift): 26 µM
COc1c(C(=O)/C=C(\O)c2ccccc2)ccc2occc12  IC50 (CDK2 with cyclin E1; enzyme activity; inhibitor; ADP detection): > 100 µM
COc1cccc(OC)c1CNC(=O)c1ccc2c(c1)C(=NNc1ccc(S(N)(=O)=O)cc1)C(=O)N2  Kd (CDK2; binding): 0.0226 µM
C=CC(=O)Nc1ccc(O[C@@H]2CCC[C@@H](Nc3ncc(Cl)c(-c4c[nH]c5ccccc45)n3)C2)cc1  IC50 (CDK2 with cyclin A; enzyme activity; inhibitor; FRET): > 10 µM
